Hits are enriched below; roughly 2.9% of the tested compounds scored in any of these assays.
DDE Tn6 FP inh: inhibitors of Tn6 peptide binding to fibrin DD(E), primary screen, biochemical, fluorescence polarization, human fibrin, Tn6 probe | Fibrinogen beta chain (Homo sapiens), P02675 | inhibition, % at 8.3 µM | Fibrin DD(E) TRITC-Tn6 fluorescence polarization displacement | 370,000 tested, 0.21% active;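 active = inhibition above a per-campaign cutoff: mean of compounds within control limits plus 3 SD, cut at about 15% in these data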
CRFR2-BP antag: antagonists of CRF-BP/CRF-R2 complex, primary screen, cell-based, HEK293, calcium dye fluorescence, uHTS. CRF-induced calcium fluorescence. inhibition, % at 11.8 µM. 350,000 tested, 0.59% active;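 active = inhibition of the ligand-induced calcium signal above about 50% at the single tested concentration, limit read from the data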
proKLK7 act: proKLK7 zymogen activators, primary screen, biochemical, fluorescence intensity; Kallikrein-7 (Homo sapiens), P49862; purified proKLK7, EDANS-DABCYL substrate fluorescence; 100% is mature enzyme control, 0% vehicle; activation, % at 7 µM; 370,000 tested, 0.9% active; AID 652039, 2013;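 active = activation above the mean of all tested compounds plus 3 SD, computed per campaign excluding outliers beyond control limits, cut at about 13% in these data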
NRP1-CendR mod: modulators of CendR peptide binding to NRP-1, primary screen, biochemical, fluorescence polarization, uHTS. Neuropilin-1 (Homo sapiens), O14786. FAM-RPARPAR peptide binding to NRP-1. inhibition, % at 25 µM. 360,000 tested, 0.85% active;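 active = inhibition or corrected inhibition above about 18%, plus a signal ratio from 0.5 to 1.5, limit read from the data, passing the limit was not always enough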
Target sequence (O14786 whole entry, looked up): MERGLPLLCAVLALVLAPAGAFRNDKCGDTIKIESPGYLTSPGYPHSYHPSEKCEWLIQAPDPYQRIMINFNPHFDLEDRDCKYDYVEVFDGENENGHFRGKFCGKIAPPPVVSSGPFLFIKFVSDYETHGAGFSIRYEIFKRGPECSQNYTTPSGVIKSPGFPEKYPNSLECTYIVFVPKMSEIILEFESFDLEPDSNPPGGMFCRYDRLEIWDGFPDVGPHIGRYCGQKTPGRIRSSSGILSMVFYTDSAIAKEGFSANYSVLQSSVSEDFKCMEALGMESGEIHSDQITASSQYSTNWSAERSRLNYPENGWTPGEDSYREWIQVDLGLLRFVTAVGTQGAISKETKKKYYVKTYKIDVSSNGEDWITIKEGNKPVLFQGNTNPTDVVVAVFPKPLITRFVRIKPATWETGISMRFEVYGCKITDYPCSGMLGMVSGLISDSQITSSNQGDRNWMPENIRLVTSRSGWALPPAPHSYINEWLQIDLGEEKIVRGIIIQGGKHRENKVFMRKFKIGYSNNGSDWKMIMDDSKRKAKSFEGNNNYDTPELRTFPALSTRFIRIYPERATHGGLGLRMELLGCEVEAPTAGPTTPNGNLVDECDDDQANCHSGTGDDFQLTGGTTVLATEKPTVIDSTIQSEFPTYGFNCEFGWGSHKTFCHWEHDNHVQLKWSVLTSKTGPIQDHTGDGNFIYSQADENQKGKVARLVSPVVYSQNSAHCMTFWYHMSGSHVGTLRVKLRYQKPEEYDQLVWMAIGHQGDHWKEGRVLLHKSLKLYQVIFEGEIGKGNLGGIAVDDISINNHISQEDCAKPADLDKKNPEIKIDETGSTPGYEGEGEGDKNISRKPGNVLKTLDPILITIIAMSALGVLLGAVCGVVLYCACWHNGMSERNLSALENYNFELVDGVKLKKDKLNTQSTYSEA
Tn7 DDE FP: inhibitors of Tn7 peptide binding to fibrin DD(E), primary screen, biochemical, fluorescence polarization, human fibrin, Tn7 probe; FP displacement of FITC-Tn7 peptide from fibrin DD(E); 0% = median of compound wells per plate; inhibition, % at 8.3 µM; AID 720508, 2013; 370,000 tested, 0.13% active; Fibrinogen beta chain (Homo sapiens), P02675;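 active = inhibition above the mean of compounds falling within the control limits plus 3 SD of them, cut at about 14% in these data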
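System: human fibrin DD(E); quantity: Fibrin-DD(E) at 2 µM final; also added: fluorescent Tn7 probe at 0.1 µM; compound dosing: single nominal test concentration of 8.3 µM per compound; schedule: 10 min preincubation, 3 h with tracer, room temperature; detection: fluorescence polarization of the labelled Tn7 tracer; repeats: one replicate per compound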
CRFBP-R2 agonist: agonists of CRF-BP/CRF-R2 complex, primary screen, cell-based, HEK293, calcium dye fluorescence, uHTS. AID 588473, 2011. 350,000 tested, 0.46% active. calcium dye fluorescence (FLIPR); percent of saturating CRF peptide response. activation, % at 13.2 µM;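 active = activation of at least 50%, plus an integration ratio under a set limit after plate pattern correction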
KLK7 act conf: proKLK7 zymogen activators, confirmation, biochemical, fluorescence intensity, triplicate | shares compounds with proKLK7 act | activation, % at 7 µM | purified proKLK7, EDANS-DABCYL substrate fluorescence; scaled: vehicle 0, mature enzyme 100 | 3,200 tested, 68% active;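 active = activation, as change over the incubation, above the mean of all tested compounds plus 3 SD, cut at about 13% in these data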
EDANS-DABCYL int: EDANS-DABCYL substrate optical interference, artefact control for kallikrein-7 zymogen activator project, biochemical, fluorescence intensity, high throughput | activation, % at 7 µM | no enzyme, 4 h; solvent 0%, active enzyme control 100% | shares compounds with proKLK7 act | 3,200 tested, 80% active;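 active = activation above the all-compound mean plus 3 SD, ignoring values outside control-based bounds, cut at about 4.8% in these data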;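 also: value is the 4 h activation minus the activation read at time zero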
Hits are given with their value.

How did O=C(NC1CCCCN(Cc2cccc(C(F)(F)F)c2)C1=O)c1ccc(-c2ccccc2)cc1 (stereo not drawn) do in these assays?
DDE Tn6 FP inh: inactive; proKLK7 act: inactive; Tn7 DDE FP: inactive

What do the screens show for `Cc1cccc(C(C(C(=O)c2ccccc2)N2CCOCC2)N2CCOCC2)c1` (stereo not drawn)?
DDE Tn6 FP inh: inactive; CRFR2-BP antag: inactive; proKLK7 act: inactive; NRP1-CendR mod: inactive; Tn7 DDE FP: inactive; CRFBP-R2 agonist: inactive

How did Cc1ccc2nc3c(cc(C(=O)NCCc4ccccc4)c(=N)n3CCCN3CCOCC3)c(=O)n2c1 do in these assays?
DDE Tn6 FP inh: inactive; CRFR2-BP antag: inactive; proKLK7 act: 17.3; NRP1-CendR mod: inactive; Tn7 DDE FP: inactive; CRFBP-R2 agonist: inactive; KLK7 act conf: inactive; EDANS-DABCYL int: inactive

What do the screens show for `CC(C)CSc1nnc(-c2ccco2)n1C`?
DDE Tn6 FP inh: inactive; proKLK7 act: inactive; Tn7 DDE FP: inactive

How did COc1ccc(CCn2c(=N)c(C(=O)NCCN3CCOCC3)cc3c(=O)n4ccccc4nc32)cc1OC do in these assays?
DDE Tn6 FP inh: inactive; CRFR2-BP antag: inactive; proKLK7 act: inactive; NRP1-CendR mod: inactive; Tn7 DDE FP: inactive; CRFBP-R2 agonist: inactive

How did C[C@H]1[C@H](NC(=O)c2cccc(Cl)c2)CC[C@@]23CCCN2C(=O)CCC[C@@H]13 do in these assays?
DDE Tn6 FP inh: inactive; Tn7 DDE FP: inactive

How did COc1ccc2oc(=O)c(/C(N)=N/NC(=O)c3ccncc3)cc2c1 do in these assays?
DDE Tn6 FP inh: inactive; CRFR2-BP antag: inactive; proKLK7 act: 14.9; NRP1-CendR mod: inactive; Tn7 DDE FP: inactive; CRFBP-R2 agonist: inactive; KLK7 act conf: 121.5; EDANS-DABCYL int: 134.7

Results for Cc1nc(Cl)c2c(n1)NC1=C(O2)C(=O)CCC1 ?
DDE Tn6 FP inh: inactive; CRFR2-BP antag: inactive; proKLK7 act: 22; NRP1-CendR mod: inactive; Tn7 DDE FP: inactive; CRFBP-R2 agonist: inactive; KLK7 act conf: 18; EDANS-DABCYL int: 22

What do the screens show for `COc1ccc(C(=O)N2CCC(C)(C(=O)NS(=O)(=O)C3CC3)C2)c(OC)c1` (stereo not drawn)?
DDE Tn6 FP inh: inactive; proKLK7 act: inactive; NRP1-CendR mod: inactive; Tn7 DDE FP: inactive

What do the screens show for `Cc1cc(C)n2c(Br)c(CN3CCCC(C)C3)nc2n1` (stereo not drawn)?
DDE Tn6 FP inh: inactive; CRFR2-BP antag: inactive; proKLK7 act: 14.9; NRP1-CendR mod: inactive; Tn7 DDE FP: inactive; CRFBP-R2 agonist: inactive; KLK7 act conf: 14.0; EDANS-DABCYL int: 15.6

How did CCN1CCN(Cc2c(O)ccc3c2O/C(=C\C=C\c2ccccc2)C3=O)CC1 do in these assays?
DDE Tn6 FP inh: inactive; CRFR2-BP antag: inactive; proKLK7 act: inactive; NRP1-CendR mod: inactive; Tn7 DDE FP: inactive; CRFBP-R2 agonist: inactive

Results for CCOC(=O)CSc1nc(C)cc(C)c1C#N ?
DDE Tn6 FP inh: inactive; CRFR2-BP antag: inactive; proKLK7 act: 30; NRP1-CendR mod: inactive; Tn7 DDE FP: inactive; CRFBP-R2 agonist: inactive; KLK7 act conf: 56; EDANS-DABCYL int: 54

What do the screens show for `COc1ccc(C2=NCCc3cc(OC)c(OC)cc32)cc1OC`?
DDE Tn6 FP inh: inactive; CRFR2-BP antag: inactive; proKLK7 act: 16.6; NRP1-CendR mod: inactive; Tn7 DDE FP: inactive; CRFBP-R2 agonist: inactive; KLK7 act conf: inactive; EDANS-DABCYL int: 11.3

Results for CNC(=O)c1cc2c(=O)n3cccc(C)c3nc2n(C(C)C)c1=N ?
DDE Tn6 FP inh: inactive; CRFR2-BP antag: inactive; proKLK7 act: 91; NRP1-CendR mod: inactive; Tn7 DDE FP: inactive; CRFBP-R2 agonist: inactive; KLK7 act conf: 71; EDANS-DABCYL int: 71

How did COC(=O)c1cc(=O)cc(C(=O)OC)o1 do in these assays?
DDE Tn6 FP inh: inactive; CRFR2-BP antag: inactive; proKLK7 act: inactive; NRP1-CendR mod: inactive; Tn7 DDE FP: inactive; CRFBP-R2 agonist: inactive

How did CCN(CC)C(=O)c1cc2c(=O)n3ccccc3nc2s1 do in these assays?
DDE Tn6 FP inh: inactive; CRFR2-BP antag: inactive; proKLK7 act: 64; NRP1-CendR mod: inactive; Tn7 DDE FP: inactive; CRFBP-R2 agonist: inactive; KLK7 act conf: 64; EDANS-DABCYL int: 82

Results for CCC[C@H]1[C@@H](OC(=O)NCc2cccc(Cl)c2)CC[C@@]23CCCN2C(=O)CCC[C@@H]13 ?
DDE Tn6 FP inh: inactive; Tn7 DDE FP: inactive

How did CNc1cnc(-c2cccc(C(=O)N3CCOCC3)c2)cn1 do in these assays?
DDE Tn6 FP inh: inactive; proKLK7 act: 14; NRP1-CendR mod: inactive; Tn7 DDE FP: inactive; KLK7 act conf: 15; EDANS-DABCYL int: 20

Results for COc1cc2c[n+](C)c3c4ccccc4ccc3c2cc1OC ?
DDE Tn6 FP inh: inactive; CRFR2-BP antag: inactive; proKLK7 act: 26; NRP1-CendR mod: inactive; Tn7 DDE FP: inactive; CRFBP-R2 agonist: inactive; KLK7 act conf: inactive; EDANS-DABCYL int: 16

What do the screens show for `CC[C@@]12C(=O)N(c3ccc(C)cc3)C(=O)N1[C@H](c1cccc(C)c1)[C@@H]1C(=O)N(Cc3ccccc3)C(=O)[C@@H]12`?
DDE Tn6 FP inh: inactive; CRFR2-BP antag: inactive; proKLK7 act: inactive; NRP1-CendR mod: inactive; Tn7 DDE FP: inactive; CRFBP-R2 agonist: inactive

Results for Cc1oc2c(CN3CCC(C)CC3)c(O)ccc2c(=O)c1-c1ccccc1 ?
DDE Tn6 FP inh: inactive; CRFR2-BP antag: inactive; proKLK7 act: 36.5; NRP1-CendR mod: inactive; Tn7 DDE FP: inactive; CRFBP-R2 agonist: inactive; KLK7 act conf: 40.1; EDANS-DABCYL int: 44.8

How did CC(=O)C[C@H]1c2cc(C(F)(F)F)ccc2S(=O)(=O)N1c1ccc(N(C)C)cc1 do in these assays?
DDE Tn6 FP inh: inactive; CRFR2-BP antag: inactive; proKLK7 act: inactive; NRP1-CendR mod: inactive; Tn7 DDE FP: inactive; CRFBP-R2 agonist: inactive

Results for c1ccc2c(N3CCCCC3)nc(N3CCCC3)nc2c1 ?
DDE Tn6 FP inh: inactive; CRFR2-BP antag: inactive; proKLK7 act: inactive; NRP1-CendR mod: inactive; Tn7 DDE FP: inactive; CRFBP-R2 agonist: inactive

Results for CCOC(=O)C(=NC(C)CC)NNc1cccc(C(F)(F)F)c1 (stereo not drawn) ?
DDE Tn6 FP inh: inactive; CRFR2-BP antag: inactive; proKLK7 act: 17.2; NRP1-CendR mod: inactive; Tn7 DDE FP: inactive; CRFBP-R2 agonist: inactive; KLK7 act conf: 22.2; EDANS-DABCYL int: 26.2
